Key:
[1] = biological target: Mu-type opioid receptor (Homo sapiens) (UniProt P35372); assay: Antagonist activity at human cloned mu opioid receptor expressed in CHO cells assessed as inhibition of DAMGO-stimulated [35S]GTPgammaS binding; assay type: functional, cell-based
In short: (§1)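 Agonist concentration-response curves for stimulated [35S]GTPγS binding are run with and without a single concentration of test compound. Ke = [L]/(DR−1), where DR is the ratio of agonist EC50 with and without compound.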

[2] = biological target: Delta-type opioid receptor (Homo sapiens) (UniProt P41143); assay: Antagonist activity at human cloned delta opioid receptor expressed in CHO cells assessed as inhibition of DPDPE-stimulated [35S]GTP-gamma-S binding; assay type: functional, cell-based; in short: as §1
Chain of Delta-type opioid receptor (Homo sapiens) (P41143 whole entry): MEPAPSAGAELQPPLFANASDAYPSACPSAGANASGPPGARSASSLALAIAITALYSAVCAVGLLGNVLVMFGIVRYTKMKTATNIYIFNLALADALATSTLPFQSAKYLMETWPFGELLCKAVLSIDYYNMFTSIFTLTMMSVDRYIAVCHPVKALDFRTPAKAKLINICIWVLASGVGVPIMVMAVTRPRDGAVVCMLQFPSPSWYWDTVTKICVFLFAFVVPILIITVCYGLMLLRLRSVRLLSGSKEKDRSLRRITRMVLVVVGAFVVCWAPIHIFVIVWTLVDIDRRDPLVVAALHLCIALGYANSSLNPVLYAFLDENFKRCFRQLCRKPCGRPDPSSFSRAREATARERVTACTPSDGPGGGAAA

[3] = biological target: Kappa-type opioid receptor (Homo sapiens) (UniProt P41145); assay: Antagonist activity at human cloned kappa opioid receptor expressed in CHO cells assessed as inhibition of U69593-stimulated [35S]GTP-gamma-S binding; assay type: functional, cell-based; in short: as §1
Chain of Kappa-type opioid receptor (Homo sapiens) (P41145 whole entry): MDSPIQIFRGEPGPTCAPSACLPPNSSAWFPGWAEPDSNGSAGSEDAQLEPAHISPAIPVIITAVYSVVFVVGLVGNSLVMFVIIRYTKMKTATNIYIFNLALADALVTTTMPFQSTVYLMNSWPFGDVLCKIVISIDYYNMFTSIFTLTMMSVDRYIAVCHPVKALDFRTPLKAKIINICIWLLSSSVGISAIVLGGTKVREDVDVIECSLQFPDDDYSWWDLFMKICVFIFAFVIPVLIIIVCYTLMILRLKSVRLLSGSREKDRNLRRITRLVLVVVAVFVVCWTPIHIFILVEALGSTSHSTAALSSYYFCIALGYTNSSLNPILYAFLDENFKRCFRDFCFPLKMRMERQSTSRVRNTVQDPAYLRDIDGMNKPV

[4] = test system: CHO; assay: Selectivity for human cloned kappa opioid receptor over human cloned mu opioid receptor expressed in CHO cells; assay type: cell-based
[5] = test system: CHO; assay: Selectivity for human cloned kappa opioid receptor over human cloned delta opioid receptor expressed in CHO cells; assay type: cell-based

Chain of Mu-type opioid receptor (Homo sapiens) (P35372 whole entry): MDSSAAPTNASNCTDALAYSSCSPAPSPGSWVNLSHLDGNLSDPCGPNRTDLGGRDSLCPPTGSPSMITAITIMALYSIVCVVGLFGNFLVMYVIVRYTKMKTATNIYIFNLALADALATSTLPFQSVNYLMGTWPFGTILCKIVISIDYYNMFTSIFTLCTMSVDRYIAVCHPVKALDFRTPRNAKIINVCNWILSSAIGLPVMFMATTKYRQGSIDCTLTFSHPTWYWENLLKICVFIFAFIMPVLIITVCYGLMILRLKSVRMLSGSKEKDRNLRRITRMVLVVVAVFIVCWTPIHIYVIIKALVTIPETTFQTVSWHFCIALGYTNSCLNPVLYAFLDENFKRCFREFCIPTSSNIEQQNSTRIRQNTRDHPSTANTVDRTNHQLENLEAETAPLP

| SMILES | Ke [1] | Ke [2] | Ke [3] | Ratio Ke [4] | Ratio Ke [5] |
| --- | --- | --- | --- | --- | --- |
| CC(C)CN(CCN1CC[C@@](C)(c2cccc(O)c2)[C@@H](C)C1)C(=O)[C@H]1Cc2ccc(O)cc2CN1 | 1 nM | 39 nM | 1.9 nM | 0.5 | 21 |
| CC(C)[C@@H](CN1CC[C@@](C)(c2cccc(O)c2)[C@@H](C)C1)NC(=O)c1nc2ccc(O)cc2[nH]1 | 15.6 nM | 290 nM | 22.4 nM | 0.7 | 13 |
| COc1ccc2c(c1)CN[C@@H](C(=O)N[C@H](CN1CC[C@@](C)(c3cccc(O)c3)[C@@H](C)C1)C(C)C)C2 | 51.4 nM | 118 nM | 0.06 nM | 857 | 1980 |
| COc1ccc2cc(C(=O)N[C@H](CN3CC[C@@](C)(c4cccc(O)c4)[C@@H](C)C3)C(C)C)cnc2c1 | 19.5 nM | 158 nM | 11.4 nM | 1.7 | 14 |
| CC[C@H](C)[C@@H](CN1CC[C@@](C)(c2cccc(O)c2)[C@@H](C)C1)NC(=O)[C@H]1Cc2ccc(O)cc2CN1 | 3 nM | 24 nM | 0.03 nM | 100 | 800 |
| COc1ccc2c(c1)CN(CC(=O)N[C@H](CN1CC[C@@](C)(c3cccc(O)c3)[C@@H](C)C1)C(C)C)CC2 | 17.7 nM | 51.7 nM | 16.8 nM | 1 | 3 |
| CC(C)[C@@H](CN1CC[C@@](C)(c2cccc(O)c2)[C@@H](C)C1)NC(=O)[C@H]1Cc2ccc(O)cc2CN1 | – | – | – | 1250 | 3800 |
| CC(C)[C@@H](CN1CC[C@@](C)(c2cccc(O)c2)[C@@H](C)C1)NC(=O)CN1CCc2ccc(O)cc2C1 | 9.2 nM | 177 nM | 23.5 nM | 0.4 | 7.5 |
| CC(C)[C@@H](CN1CC[C@@](C)(c2cccc(O)c2)[C@@H](C)C1)NC(=O)[C@H]1Cc2ccccc2CN1 | – | – | 56 nM | – | – |
| CC(C)[C@@H](CN1CC[C@@](C)(c2cccc(O)c2)[C@@H](C)C1)NC(=O)[C@H]1Cc2ccc([N+](=O)[O-])cc2CN1 | 7.9 nM | 65 nM | 6.4 nM | 1.2 | 10 |
| CC(C)[C@@H](CN1CC[C@@](C)(c2cccc(O)c2)[C@@H](C)C1)NC(=O)[C@H]1Cc2ccc(N)cc2CN1 | 12.6 nM | 373 nM | 0.2 nM | 63 | 1860 |
| CC(C)[C@@H](CN1CC[C@@](C)(c2cccc(O)c2)[C@@H](C)C1)NC(=O)[C@H]1Cc2ccc(NS(C)(=O)=O)cc2CN1 | 17.7 nM | 106 nM | 4 nM | 4.4 | 27 |
| COc1ccc2c(c1)CCN(CC(=O)N[C@H](CN1CC[C@@](C)(c3cccc(O)c3)[C@@H](C)C1)C(C)C)C2 | 11.4 nM | 76 nM | 26 nM | 0.4 | 3 |
| COc1ccc2cc(C(=O)N[C@H](CN3CC[C@@](C)(c4cccc(O)c4)[C@@H](C)C3)C(C)C)[nH]c2c1 | 13.7 nM | 282 nM | 10.9 nM | 1.3 | 26 |
| CC(C)[C@@H](CN1CC[C@@](C)(c2cccc(O)c2)[C@@H](C)C1)NC(=O)c1c[nH]c2cc(O)ccc12 | 4.8 nM | 224 nM | 4.5 nM | 1.1 | 50 |
| CC(=O)Nc1ccc2c(c1)CN[C@@H](C(=O)N[C@H](CN1CC[C@@](C)(c3cccc(O)c3)[C@@H](C)C1)C(C)C)C2 | 11 nM | 555 nM | 1.4 nM | 7.9 | 396 |
| COc1ccc2nc(C(=O)N[C@H](CN3CC[C@@](C)(c4cccc(O)c4)[C@@H](C)C3)C(C)C)[nH]c2c1 | 8.5 nM | 102 nM | 28.4 nM | 0.3 | 3.6 |
| CC(C)[C@@H](CN1CC[C@@](C)(c2cccc(O)c2)[C@@H](C)C1)NC(=O)c1cc2ccc(O)cc2[nH]1 | 23.8 nM | 97 nM | 34.1 nM | 0.7 | 3 |
| CC(C)[C@@H](CN1CC[C@@](C)(c2cccc(O)c2)[C@@H](C)C1)NC(=O)c1cnc2cc(O)ccc2c1 | 48 nM | 229 nM | 9.3 nM | 5.2 | 25 |
| CC(C)CCN(CCN1CC[C@@](C)(c2cccc(O)c2)[C@@H](C)C1)C(=O)[C@H]1Cc2ccc(O)cc2CN1 | 0.5 nM | 9.3 nM | 1.2 nM | 0.4 | 8 |
| CC(C)[C@@H](CN1CC[C@@](C)(c2cccc(O)c2)[C@@H](C)C1)NC(=O)CN1CCc2cc(O)ccc2C1 | 21.4 nM | 408 nM | 3.9 nM | 5.5 | 105 |

Source: ChEMBL document CHEMBL1144010, “Synthesis and in vitro opioid receptor functional antagonism of analogues of the selective kappa opioid receptor antagonist (3R)-7-hydroxy-N-((1S)-1-{[(3R,4R)-4-(3-hydroxyphenyl)-3,4-dimethyl-1-piperidinyl]methyl}-2-methylpropyl)-1,2,3,4-tetrahydro-3-isoquinolinecarboxamide (JDTic)” (J Med Chem, 2008)
